ChEMBL document CHEMBL5705891, “Small-molecule kinase inhibitors provide insight into Mps1 cell cycle function” (Nat Chem Biol, 2010)
The source made the active and inactive calls. No cut-off for these calls is given here.

Legend:
UTRM10 [1] = experiment: Upregulation of phosphorylated histone H3 level in UTRM10 cells (unknown origin) upto 10 uM by immunoblot analysis; type: functional, cell-based
U2OS [2] = experiment: Reversal of nocodazole-induced mitotic arrest in human U2OS cells assessed as decrease in cyclin B level at 10 uM incubated for 4 hrs in presence of MG132 by immunoblot analysis; type: functional, cell-based
[3] = target: Serine/threonine-protein kinase PLK3 (Homo sapiens, UniProt Q9H4B4); experiment: Binding affinity to PLK3 (unknown origin) assessed as dissociation constant by Ambit kinase binding assay
U2OS [4] = experiment: Reversal of s-trityl cysteine-induced mitotic arrest in human U2OS cells assessed as Ser10 phosphorylated Histone H3-positive 4c population at 5 uM incubated for 16 hrs by flow cytometry (reference value: 50 %); type: functional
[5] = target: Cyclin-G-associated kinase (Homo sapiens, UniProt O14976); experiment: Binding affinity to GAK (unknown origin) assessed as dissociation constant by Ambit kinase binding assay
[6] = target: Serine/threonine-protein kinase PLK4 (Homo sapiens, UniProt O00444); experiment: Binding affinity to PLK4 (unknown origin) assessed as dissociation constant by Ambit kinase binding assay
U2OS [7] = experiment: Reversal of s-trityl cysteine-induced mitotic arrest in human U2OS cells assessed as Ser10 phosphorylated Histone H3-positive 4c population at 10 uM incubated for 16 hrs by flow cytometry (reference value: 50 %); type: functional
[8] = target: Serine/threonine-protein kinase 33 (Homo sapiens, UniProt Q9BYT3); experiment: Binding affinity to STK33 (unknown origin) assessed as dissociation constant by Ambit kinase binding assay
[9] = target: Serine/threonine-protein kinase PLK1 (Homo sapiens, UniProt P53350); experiment: Binding affinity to PLK1 (unknown origin) assessed as dissociation constant by Ambit kinase binding assay
[10] = target: Protein-tyrosine kinase 2-beta (Homo sapiens, UniProt Q14289); experiment: Inhibition of PTK2B (unknown origin) assessed as residual enzyme activity at 10 uM by Ambit kinase binding assay relative to control
U2OS [11] = experiment: Reversal of nocodazole-induced mitotic arrest in human U2OS cells assessed as decrease in cyclin B level at 0.3 to 10 uM incubated for 4 hrs by immunoblot analysis; type: functional, cell-based; conditions: dose 0.3-10 µM
[12] = target: T1, Cyclin-G-associated kinase (Homo sapiens) (UniProt O14976); experiment: Inhibition of GAK (unknown origin) assessed as residual enzyme activity at 10 uM by Ambit kinase binding assay relative to control
T1 sequence (whole entry): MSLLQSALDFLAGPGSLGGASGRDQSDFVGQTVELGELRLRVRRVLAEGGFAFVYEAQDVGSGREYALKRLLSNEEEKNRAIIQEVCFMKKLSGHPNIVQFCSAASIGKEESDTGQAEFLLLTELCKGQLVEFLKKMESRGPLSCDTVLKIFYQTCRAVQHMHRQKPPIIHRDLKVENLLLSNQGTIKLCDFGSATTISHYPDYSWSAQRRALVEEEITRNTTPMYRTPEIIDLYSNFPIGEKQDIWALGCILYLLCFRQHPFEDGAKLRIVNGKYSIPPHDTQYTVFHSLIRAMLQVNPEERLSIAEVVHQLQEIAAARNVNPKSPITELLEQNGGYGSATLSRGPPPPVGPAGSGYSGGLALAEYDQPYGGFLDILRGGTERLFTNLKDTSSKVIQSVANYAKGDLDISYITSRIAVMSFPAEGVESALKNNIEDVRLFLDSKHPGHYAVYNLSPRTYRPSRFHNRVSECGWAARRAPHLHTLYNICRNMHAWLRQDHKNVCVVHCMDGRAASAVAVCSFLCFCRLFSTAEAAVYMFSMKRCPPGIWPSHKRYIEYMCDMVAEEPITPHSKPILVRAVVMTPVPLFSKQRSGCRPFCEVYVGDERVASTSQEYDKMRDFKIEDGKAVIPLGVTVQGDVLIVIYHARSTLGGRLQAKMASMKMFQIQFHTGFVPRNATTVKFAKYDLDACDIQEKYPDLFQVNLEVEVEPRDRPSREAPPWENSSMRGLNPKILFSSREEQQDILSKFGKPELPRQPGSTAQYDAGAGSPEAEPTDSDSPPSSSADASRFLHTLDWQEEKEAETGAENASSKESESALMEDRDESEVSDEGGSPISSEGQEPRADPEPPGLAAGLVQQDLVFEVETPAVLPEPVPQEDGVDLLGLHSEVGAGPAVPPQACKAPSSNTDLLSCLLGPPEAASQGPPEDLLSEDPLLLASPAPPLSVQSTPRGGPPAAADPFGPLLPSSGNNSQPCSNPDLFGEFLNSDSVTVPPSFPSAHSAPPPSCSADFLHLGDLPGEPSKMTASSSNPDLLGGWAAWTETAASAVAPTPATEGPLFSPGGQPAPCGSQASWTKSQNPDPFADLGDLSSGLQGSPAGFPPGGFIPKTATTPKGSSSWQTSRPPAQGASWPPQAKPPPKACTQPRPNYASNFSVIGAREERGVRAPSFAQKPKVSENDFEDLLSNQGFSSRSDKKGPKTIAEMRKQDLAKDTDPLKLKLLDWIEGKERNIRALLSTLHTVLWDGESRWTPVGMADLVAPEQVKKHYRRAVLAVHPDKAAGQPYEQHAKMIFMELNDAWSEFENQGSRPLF

[13] = target: Receptor-type tyrosine-protein kinase FLT3 (Homo sapiens) (UniProt P36888); experiment: Inhibition of FLT3 (unknown origin) assessed as residual enzyme activity at 10 uM by Ambit kinase binding assay relative to control
UTRM10 [14] = experiment: Reversal of Paclitaxel-induced mitotic arrest in UTRM10 cells (unknown origin) by immunoblot analysis; type: functional, cell-based
[15] = target: T2, Serine/threonine-protein kinase PLK4 (Homo sapiens) (UniProt O00444); experiment: Induction of Plk4 in human U2OS cells assessed as increase in cell populations with extra centrosomes by centrin staining based analysis relative to control; conditions: filed as activator
T2 sequence (whole entry): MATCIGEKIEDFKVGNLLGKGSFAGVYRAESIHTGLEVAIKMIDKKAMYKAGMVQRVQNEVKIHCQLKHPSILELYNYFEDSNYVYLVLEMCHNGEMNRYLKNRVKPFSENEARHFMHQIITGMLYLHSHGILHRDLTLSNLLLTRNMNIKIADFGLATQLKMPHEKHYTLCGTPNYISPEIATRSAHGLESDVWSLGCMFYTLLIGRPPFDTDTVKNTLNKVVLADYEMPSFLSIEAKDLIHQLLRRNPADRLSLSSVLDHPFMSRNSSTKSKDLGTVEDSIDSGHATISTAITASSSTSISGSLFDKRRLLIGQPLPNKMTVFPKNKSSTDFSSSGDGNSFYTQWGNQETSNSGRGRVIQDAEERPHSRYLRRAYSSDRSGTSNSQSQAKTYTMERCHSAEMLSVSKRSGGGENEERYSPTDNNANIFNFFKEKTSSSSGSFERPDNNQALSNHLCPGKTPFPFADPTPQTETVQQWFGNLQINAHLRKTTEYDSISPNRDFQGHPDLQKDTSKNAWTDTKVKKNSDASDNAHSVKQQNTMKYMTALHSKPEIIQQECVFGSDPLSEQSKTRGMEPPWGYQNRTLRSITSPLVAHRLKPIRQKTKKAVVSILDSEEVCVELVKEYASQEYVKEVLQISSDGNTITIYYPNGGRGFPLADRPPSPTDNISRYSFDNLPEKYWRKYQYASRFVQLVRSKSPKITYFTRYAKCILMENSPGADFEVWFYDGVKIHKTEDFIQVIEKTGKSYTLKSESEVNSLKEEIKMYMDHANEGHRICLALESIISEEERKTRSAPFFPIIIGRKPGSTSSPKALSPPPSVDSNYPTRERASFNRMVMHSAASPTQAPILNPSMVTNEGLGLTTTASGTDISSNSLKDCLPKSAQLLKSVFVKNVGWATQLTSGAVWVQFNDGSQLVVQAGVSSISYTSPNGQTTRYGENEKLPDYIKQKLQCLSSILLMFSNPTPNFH
Method in brief: (§1)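 U2OS cells with doxycycline-inducible Plk4 were induced with doxycycline (2 μg·ml⁻¹) or given DMSO. Metaphase spindles carrying more than 2 centrosomes were counted by centrin staining (~300 spindles), and spindle polarity was followed by centrin/α-tubulin/DNA immunofluorescence.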

U2OS [16] = experiment: Induction of extra centrosomes in cell populations of thymidine-treated human U2OS cells expressing H2B-GFP and Plk4 overexpression assessed as fold delay in anaphase onset measured for 30 mins by time lapse imaging analysis relative to control; type: functional; conditions: 0.5 h
Method in brief: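 Doxycycline-inducible Plk4 U2OS cells expressing H2B-GFP were blocked with thymidine for 18 hrs and released into doxycycline (2 μg·ml⁻¹) for 10 hrs. A second 18-hr thymidine block followed, then release for 6 hrs before 5 μM inhibitor, with or without Plk4 induction. Cells were imaged by time-lapse at 37°C, 5% CO₂, timed from NEBD, and bipolar versus multipolar anaphases were scored. Values are mean ± SD of 3 independent experiments.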

UTRM10 [17] = experiment: Effect on thymidine-treated UTRM10 cells (unknown origin) with Mps1-/- incubated for 24 to 72 hrs by immunoblot analysis; type: functional, cell-based; conditions: time lower 24.0 hrs, time upper […]
[18] = target: T2, Serine/threonine-protein kinase PLK4 (Homo sapiens); experiment: Induction of Plk4 in human U2OS cells assessed as bipolar cell division of cell populations with extra centrosomes by centrin staining based analysis; conditions: filed as activator; method in brief: as §1
[19] = target: T2, Serine/threonine-protein kinase PLK4 (Homo sapiens); experiment: Induction of Plk4 in human U2OS cells assessed as resolution of metaphase multipolar spindles into bipolar spindles in anaphase in cell populations with extra centrosomes by centrin staining based analysis; conditions: filed as activator; method in brief: as §1

Receptor-type tyrosine-protein kinase FLT3 (Homo sapiens), sequence (P36888 whole entry): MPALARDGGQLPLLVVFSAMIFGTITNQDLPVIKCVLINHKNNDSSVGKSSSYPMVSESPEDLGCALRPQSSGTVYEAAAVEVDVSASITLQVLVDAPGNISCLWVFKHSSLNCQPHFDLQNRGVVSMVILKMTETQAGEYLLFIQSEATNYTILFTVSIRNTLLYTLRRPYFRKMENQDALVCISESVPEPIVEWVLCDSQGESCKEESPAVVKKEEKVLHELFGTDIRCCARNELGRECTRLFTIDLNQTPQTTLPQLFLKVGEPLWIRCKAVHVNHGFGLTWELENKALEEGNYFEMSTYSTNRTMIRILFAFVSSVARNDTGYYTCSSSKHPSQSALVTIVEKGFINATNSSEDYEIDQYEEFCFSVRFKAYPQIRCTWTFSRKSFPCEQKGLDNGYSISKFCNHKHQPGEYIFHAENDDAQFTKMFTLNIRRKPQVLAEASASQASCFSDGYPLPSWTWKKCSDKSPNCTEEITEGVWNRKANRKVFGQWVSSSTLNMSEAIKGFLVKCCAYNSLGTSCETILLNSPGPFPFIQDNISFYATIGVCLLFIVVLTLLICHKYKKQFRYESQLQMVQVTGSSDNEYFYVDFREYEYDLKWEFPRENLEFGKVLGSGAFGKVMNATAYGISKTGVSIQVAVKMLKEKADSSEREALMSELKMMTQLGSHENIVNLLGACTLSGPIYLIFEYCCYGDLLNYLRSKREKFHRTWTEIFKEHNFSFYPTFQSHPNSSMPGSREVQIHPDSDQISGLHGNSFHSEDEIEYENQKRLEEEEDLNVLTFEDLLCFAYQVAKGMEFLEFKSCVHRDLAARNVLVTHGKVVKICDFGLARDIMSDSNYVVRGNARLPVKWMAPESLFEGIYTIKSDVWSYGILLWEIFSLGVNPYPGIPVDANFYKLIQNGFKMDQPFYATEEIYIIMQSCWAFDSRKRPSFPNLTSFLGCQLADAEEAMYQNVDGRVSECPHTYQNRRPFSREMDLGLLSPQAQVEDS
Serine/threonine-protein kinase 33, sequence (Q9BYT3 whole entry): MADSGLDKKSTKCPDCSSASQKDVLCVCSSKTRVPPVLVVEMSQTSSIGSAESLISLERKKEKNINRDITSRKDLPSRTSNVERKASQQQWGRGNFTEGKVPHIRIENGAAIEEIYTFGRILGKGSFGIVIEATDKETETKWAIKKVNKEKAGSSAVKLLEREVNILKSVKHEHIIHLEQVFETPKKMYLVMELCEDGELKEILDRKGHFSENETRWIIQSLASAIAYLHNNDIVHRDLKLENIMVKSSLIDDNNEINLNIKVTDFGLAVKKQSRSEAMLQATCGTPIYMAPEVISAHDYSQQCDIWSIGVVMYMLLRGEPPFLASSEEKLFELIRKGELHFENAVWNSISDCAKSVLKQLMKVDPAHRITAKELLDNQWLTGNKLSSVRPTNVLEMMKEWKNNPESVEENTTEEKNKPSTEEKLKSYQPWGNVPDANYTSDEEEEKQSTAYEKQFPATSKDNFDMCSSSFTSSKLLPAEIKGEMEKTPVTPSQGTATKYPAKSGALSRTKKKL
Serine/threonine-protein kinase PLK1, sequence (P53350 whole entry): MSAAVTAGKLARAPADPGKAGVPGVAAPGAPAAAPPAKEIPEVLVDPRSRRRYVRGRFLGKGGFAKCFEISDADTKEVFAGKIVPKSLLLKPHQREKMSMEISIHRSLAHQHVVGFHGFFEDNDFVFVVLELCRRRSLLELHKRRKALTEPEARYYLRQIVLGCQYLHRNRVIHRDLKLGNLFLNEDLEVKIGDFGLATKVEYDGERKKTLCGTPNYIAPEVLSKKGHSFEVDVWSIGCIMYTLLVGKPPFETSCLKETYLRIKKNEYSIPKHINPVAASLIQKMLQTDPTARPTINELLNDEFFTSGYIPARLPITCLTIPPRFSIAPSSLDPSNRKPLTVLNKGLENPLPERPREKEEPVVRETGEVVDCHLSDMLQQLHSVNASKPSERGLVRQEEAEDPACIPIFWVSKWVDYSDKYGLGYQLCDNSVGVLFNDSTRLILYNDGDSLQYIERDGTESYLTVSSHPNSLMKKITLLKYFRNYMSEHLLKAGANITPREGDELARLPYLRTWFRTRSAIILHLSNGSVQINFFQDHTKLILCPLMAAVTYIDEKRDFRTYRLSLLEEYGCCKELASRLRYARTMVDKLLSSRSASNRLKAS
Serine/threonine-protein kinase PLK3, sequence (Q9H4B4 whole entry): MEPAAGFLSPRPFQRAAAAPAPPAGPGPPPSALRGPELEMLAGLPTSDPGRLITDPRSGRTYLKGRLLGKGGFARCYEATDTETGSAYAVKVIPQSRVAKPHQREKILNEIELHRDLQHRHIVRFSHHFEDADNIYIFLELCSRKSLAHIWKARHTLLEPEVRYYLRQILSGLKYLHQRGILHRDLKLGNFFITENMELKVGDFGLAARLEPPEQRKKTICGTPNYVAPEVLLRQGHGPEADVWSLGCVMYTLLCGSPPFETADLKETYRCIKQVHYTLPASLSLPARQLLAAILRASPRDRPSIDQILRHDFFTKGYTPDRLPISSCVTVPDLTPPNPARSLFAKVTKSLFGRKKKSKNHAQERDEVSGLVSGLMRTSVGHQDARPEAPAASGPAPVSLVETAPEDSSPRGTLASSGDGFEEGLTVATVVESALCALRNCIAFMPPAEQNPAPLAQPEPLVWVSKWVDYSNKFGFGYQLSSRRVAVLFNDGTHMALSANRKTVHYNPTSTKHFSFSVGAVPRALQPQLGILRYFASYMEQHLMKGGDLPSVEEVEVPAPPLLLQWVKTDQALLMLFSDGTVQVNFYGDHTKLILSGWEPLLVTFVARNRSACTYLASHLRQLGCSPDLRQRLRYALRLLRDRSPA
Protein-tyrosine kinase 2-beta, sequence (Q14289 whole entry, looked up): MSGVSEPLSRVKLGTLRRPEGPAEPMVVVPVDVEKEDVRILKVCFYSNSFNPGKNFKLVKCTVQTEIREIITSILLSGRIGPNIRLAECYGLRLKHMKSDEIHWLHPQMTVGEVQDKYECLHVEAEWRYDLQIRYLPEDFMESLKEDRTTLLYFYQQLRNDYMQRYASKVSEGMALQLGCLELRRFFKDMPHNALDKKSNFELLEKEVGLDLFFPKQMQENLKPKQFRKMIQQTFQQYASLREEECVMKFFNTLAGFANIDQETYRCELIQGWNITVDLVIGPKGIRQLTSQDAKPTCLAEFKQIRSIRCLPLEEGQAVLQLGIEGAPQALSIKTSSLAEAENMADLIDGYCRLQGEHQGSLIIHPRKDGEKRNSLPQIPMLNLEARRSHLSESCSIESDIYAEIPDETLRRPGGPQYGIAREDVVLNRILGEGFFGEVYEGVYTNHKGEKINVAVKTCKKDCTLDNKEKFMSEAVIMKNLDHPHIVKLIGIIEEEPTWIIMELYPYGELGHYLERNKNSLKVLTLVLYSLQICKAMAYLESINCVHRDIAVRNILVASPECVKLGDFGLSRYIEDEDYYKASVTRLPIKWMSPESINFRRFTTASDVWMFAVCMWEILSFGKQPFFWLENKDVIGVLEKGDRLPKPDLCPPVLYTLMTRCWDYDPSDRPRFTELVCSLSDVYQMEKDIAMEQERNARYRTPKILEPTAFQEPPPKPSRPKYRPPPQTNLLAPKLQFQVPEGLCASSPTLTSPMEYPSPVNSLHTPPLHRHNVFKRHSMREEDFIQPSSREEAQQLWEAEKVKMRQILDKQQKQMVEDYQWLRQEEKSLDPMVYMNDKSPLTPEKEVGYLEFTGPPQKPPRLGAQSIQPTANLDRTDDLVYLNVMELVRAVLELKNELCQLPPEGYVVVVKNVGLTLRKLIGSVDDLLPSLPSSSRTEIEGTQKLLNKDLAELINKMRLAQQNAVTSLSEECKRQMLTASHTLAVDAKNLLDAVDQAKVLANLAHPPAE

Structure (SMILES): CCOc1cc(N2CCC(O)CC2)ccc1Nc1ncc2c(n1)N(C1CCCC1)CCC(=O)N2C
- Activity (UTRM10 [1]): Active
- Activity (U2OS [2]): inactive
- Kd [3]: 1600 nM
- Activity (U2OS [4]): 14%
- Kd [5]: 140 nM
- Kd [6]: 3100 nM
- Activity (U2OS [7]): 4%
- Kd [8]: 5000 nM
- Kd [9]: 61 nM
- Activity [10]: 24%
- Activity (U2OS [11]): Active
- Activity [12]: 2%
- Activity [13]: 0%

Structure (SMILES): Cc1cc(Nc2cc(N3CCN(C)CC3)nc(Sc3ccc(NC(=O)C4CC4)cc3)n2)n[nH]1
- Activity (UTRM10 [14]): Active

Structure (SMILES): C[C@H]1c2cccc(O)c2C(=O)C2=C(O)[C@]3(O)C(=O)C(C(N)=O)=C(O)[C@@H](N(C)C)[C@@H]3[C@@H](O)[C@@H]21 [DOXYCYCLINE ANHYDROUS]
- Activity [15]: 80%
- fold change (FC) (U2OS [16]): 2
- Activity (UTRM10 [17]): inactive
- Activity [18]: Active
- Activity [19]: Active
